Activity calls are given as the source filed them. The calls are words filed in the database; no cut-off is given here.
Columns and labels:
KARPAS-299 = test: Cytotoxicity against human KARPAS299 cells after 72 hrs by MTT assay; settings: KARPAS-299, 72 h
[1] = Cytotoxicity against human HCC827 cells after 72 hrs by MTT assay; settings: HCC827, 72 h
A549 = test: Cytotoxicity against human A549 cells after 72 hrs by MTT assay; settings: A549, 72 h
NCI-H2228 = test: Cytotoxicity against human NCI-H2228 cells after 72 hrs by MTT assay; settings: NCI-H2228, 72 h
NCI-H292 = test: Cytotoxicity against human NCI-H292 cells after 72 hrs by MTT assay; settings: NCI-H292, 72 h
MDA-MB-231 = test: Cytotoxicity against human MDA-MB-231 cells after 72 hrs by MTT assay; settings: MDA-MB-231, 72 h
BT-474 = test: Cytotoxicity against human BT474 cells after 72 hrs by MTT assay; settings: BT-474, 72 h
MCF7 = test: Cytotoxicity against human MCF7 cells after 72 hrs by MTT assay; settings: MCF7, 72 h
SW480 = test: Cytotoxicity against human SW480 cells after 72 hrs by MTT assay; settings: SW480, 72 h
HeLa = test: Cytotoxicity against human HeLa cells after 72 hrs by MTT assay
[2] = Cytotoxicity against human SK cells after 72 hrs by MTT assay
DU-145 = test: Cytotoxicity against human DU145 cells after 72 hrs by MTT assay; settings: DU-145, 72 h
A-431 = test: Cytotoxicity against human A431 cells after 72 hrs by MTT assay; settings: A-431, 72 h
MV4-11 [3] = test: Antitumor activity against human MV4-11 cells xenografted in NOD-SCID mouse assessed as tumor regression at 20 mg/kg, ip administered qd for 21 days measured after 2 to 3 days of last dose by hematoxylin staining; type: functional, organism-based; design: dose 20 mg/kg
In short: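 NOD-SCID mice bearing MV4-11 tumours received 20 mg/kg/d ip and were sacrificed at set times after dosing. Tumours were formalin-fixed and paraffin-embedded, and 4−8 μm sections were cut. Proliferation by Ki67 immunostaining, apoptosis by TUNEL staining, tissue by hematoxylin staining; light-microscope imaging.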

Mus musculus [4] = test: Toxicity in NOD-SCID mouse bearing human MV4-11 cells assessed as signs of toxicity at 20 to 100 mg/kg, ip administered qd for 21 days; type: organism-based; design: dose 20-100 mg/kg, route intraperitoneal; settings: in vivo, 504 h
In short: (§1)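 Female NOD-SCID mice (6−7 weeks old) received s.c. hind-flank injections of MV4-11 cells (100 μL of a 1 × 10⁸/mL suspension in serum-free medium). At 300−500 mm³, the mice were randomized into 4 groups of 6. They were dosed ip once daily for 21 days with 20, 40 or 100 mg/kg/d or vehicle (25% PEG400 plus 5% DMSO, 5 mL/kg). Body weight and signs of toxicity were followed throughout.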

MV4-11 [5] = test: Downregulation of STAT5 protein expression in human MV4-11 cells at 10 to 300 nM after 5 hrs by Western blot analysis; type: functional, cell-based
MV4-11 [6] = test: Antitumor activity against human MV4-11 cells xenografted in NOD-SCID mouse assessed as tumor growth inhibition at 20 mg/kg, ip once daily for 21 days measured every 3 days; type: functional; settings: MV4-11, ip, route intraperitoneal, read-out: GI
In short: (§2)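 Female NOD-SCID mice, 6−7 weeks old, received 100 μL of MV4-11 cells (1 × 10⁸/mL in serum-free medium) s.c. in the hind flank. At 300−500 mm³ tumours, mice were randomized (6 per group). Drug was dissolved in 25% (v/v) PEG400 plus 5% DMSO and given ip once daily at 5 mL/kg. Calipers every 3 days; volume = a × b²/2.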

MV4-11 [7] = test: Antitumor activity against human MV4-11 cells xenografted in NOD-SCID mouse assessed as tumor growth inhibition at 40 mg/kg, ip once daily for 21 days measured every 3 days; type: functional; settings: MV4-11, ip, route intraperitoneal, read-out: GI; in short: as §2
Mus musculus [8] = test: Toxicity in NOD-SCID mouse bearing human MV4-11 cells assessed as change in body weight at 20 to 100 mg/kg, ip administered qd for 21 days; type: organism-based; design: dose 20-100 mg/kg, route intraperitoneal; settings: in vivo, 504 h; in short: as §1
MV4-11 [9] = test: Cytotoxicity against FLT3-dependent human MV4-11 cells after 72 hrs by MTT assay; type: functional, cell-based; settings: MV4-11, 72 h
In short: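 Leukemia cells at 1−4 × 10⁴ per well were exposed to increasing inhibitor concentrations for 72 h at 37 °C. MTT was then added for 2−4 h, and cells were lysed with 20% acidified SDS. OD read at 570 nm. Viability relative to 0.1% DMSO controls; triplicate. MV4-11 grown in IMDM, others in RPMI 1640 or DMEM with 10% FBS.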

[10] = target: Mast/stem cell growth factor receptor Kit (Homo sapiens, UniProt P10721); test: Inhibition of human c-kit
[11] = target: Macrophage colony-stimulating factor 1 receptor (Homo sapiens, UniProt P07333); test: Inhibition of human FMS
[12] = target: Platelet-derived growth factor receptor alpha (Homo sapiens, UniProt P16234); test: Inhibition of human PDGFRalpha
[13] = target: Platelet-derived growth factor receptor beta (Homo sapiens, UniProt P09619); test: Inhibition of human PDGFRbeta
[14] = target: Vascular endothelial growth factor receptor 1 (Homo sapiens, UniProt P17948); test: Inhibition of human FLT1
[15] = target: Insulin-like growth factor 1 receptor (Homo sapiens, UniProt P08069); test: Inhibition of human IGF-1R
[16] = target: Tyrosine-protein kinase SYK (Homo sapiens, UniProt P43405); test: Inhibition of human Syk
U-937 = test: Cytotoxicity against human U937 cells after 72 hrs by MTT assay; settings: U-937, 72 h
Jurkat = test: Cytotoxicity against human Jurkat cells after 72 hrs by MTT assay

Chain of Platelet-derived growth factor receptor beta (P09619 whole entry): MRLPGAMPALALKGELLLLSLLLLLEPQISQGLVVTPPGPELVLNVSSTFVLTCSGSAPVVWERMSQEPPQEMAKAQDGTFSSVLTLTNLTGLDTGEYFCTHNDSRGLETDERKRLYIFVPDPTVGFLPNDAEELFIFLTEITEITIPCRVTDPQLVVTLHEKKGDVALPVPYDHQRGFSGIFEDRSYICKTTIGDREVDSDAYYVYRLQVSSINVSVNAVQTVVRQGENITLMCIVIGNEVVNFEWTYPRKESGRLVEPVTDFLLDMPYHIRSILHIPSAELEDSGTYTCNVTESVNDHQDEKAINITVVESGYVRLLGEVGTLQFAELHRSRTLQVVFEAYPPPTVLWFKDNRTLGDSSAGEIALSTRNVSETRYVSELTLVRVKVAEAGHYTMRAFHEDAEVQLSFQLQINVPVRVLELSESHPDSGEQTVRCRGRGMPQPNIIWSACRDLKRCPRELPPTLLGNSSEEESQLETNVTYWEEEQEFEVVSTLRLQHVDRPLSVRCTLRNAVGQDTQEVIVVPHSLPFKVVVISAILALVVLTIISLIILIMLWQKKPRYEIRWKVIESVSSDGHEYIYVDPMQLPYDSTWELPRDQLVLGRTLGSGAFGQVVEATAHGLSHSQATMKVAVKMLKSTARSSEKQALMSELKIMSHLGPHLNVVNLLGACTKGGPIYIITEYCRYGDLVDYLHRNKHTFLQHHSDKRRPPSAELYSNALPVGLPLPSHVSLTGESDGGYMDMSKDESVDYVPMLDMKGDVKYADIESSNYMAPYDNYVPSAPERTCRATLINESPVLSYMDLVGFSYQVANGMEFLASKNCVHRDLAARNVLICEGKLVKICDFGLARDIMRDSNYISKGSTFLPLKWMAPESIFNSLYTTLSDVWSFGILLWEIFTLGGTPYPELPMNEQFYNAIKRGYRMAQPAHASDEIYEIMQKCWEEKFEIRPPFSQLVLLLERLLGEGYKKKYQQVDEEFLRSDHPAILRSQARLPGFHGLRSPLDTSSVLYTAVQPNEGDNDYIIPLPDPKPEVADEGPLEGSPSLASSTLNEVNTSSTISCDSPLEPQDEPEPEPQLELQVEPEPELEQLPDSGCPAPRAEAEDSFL
Chain of Macrophage colony-stimulating factor 1 receptor (P07333 whole entry): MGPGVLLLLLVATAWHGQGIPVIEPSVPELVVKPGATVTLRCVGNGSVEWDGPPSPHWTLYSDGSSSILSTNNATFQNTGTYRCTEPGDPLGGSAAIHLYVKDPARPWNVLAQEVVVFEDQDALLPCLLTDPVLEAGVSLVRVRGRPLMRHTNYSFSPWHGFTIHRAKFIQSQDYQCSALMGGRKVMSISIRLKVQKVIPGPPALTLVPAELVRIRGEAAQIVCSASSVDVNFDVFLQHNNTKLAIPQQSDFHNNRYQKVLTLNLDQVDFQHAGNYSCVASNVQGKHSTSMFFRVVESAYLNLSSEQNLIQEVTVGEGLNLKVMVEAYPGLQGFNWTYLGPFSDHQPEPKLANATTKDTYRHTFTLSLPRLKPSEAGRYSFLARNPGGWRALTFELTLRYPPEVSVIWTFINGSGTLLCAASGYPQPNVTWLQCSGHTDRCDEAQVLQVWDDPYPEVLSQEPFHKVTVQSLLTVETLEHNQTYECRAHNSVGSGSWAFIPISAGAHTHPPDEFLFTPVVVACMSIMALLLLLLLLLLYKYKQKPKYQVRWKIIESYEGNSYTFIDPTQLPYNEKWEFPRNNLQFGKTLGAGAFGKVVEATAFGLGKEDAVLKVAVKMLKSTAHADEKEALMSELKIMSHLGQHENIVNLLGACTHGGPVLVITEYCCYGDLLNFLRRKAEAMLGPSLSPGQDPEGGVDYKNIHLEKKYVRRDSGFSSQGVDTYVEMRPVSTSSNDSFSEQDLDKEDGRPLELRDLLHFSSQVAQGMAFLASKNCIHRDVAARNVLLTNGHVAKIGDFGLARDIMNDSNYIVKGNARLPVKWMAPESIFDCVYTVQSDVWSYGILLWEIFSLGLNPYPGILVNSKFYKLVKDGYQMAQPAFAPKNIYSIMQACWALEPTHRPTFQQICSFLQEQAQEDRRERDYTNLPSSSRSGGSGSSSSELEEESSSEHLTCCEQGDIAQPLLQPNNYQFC
Chain of Mast/stem cell growth factor receptor Kit (P10721 whole entry): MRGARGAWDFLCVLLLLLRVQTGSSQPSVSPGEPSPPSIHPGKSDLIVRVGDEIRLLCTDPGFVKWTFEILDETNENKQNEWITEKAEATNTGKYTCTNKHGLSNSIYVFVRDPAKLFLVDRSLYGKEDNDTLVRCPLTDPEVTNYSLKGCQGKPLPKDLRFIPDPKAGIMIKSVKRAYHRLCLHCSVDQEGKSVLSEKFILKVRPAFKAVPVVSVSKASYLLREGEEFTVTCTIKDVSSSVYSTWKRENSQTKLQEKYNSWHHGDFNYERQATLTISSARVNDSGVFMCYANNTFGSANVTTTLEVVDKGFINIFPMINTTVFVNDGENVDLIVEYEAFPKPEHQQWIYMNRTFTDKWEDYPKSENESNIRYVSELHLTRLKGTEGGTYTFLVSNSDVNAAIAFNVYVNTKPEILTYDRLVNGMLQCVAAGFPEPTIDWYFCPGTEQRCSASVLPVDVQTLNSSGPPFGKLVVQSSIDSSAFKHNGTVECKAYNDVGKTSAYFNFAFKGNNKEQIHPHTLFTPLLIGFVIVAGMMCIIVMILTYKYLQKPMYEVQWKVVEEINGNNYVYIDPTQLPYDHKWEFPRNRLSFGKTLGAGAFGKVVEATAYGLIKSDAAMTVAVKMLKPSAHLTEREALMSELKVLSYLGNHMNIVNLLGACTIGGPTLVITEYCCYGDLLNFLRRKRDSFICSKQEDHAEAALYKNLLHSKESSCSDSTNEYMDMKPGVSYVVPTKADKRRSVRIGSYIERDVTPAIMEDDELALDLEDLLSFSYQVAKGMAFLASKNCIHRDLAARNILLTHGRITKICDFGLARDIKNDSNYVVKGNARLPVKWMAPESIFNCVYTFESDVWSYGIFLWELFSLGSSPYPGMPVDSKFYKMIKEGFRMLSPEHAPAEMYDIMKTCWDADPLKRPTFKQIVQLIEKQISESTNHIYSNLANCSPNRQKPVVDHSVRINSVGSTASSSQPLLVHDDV
Chain of Platelet-derived growth factor receptor alpha (P16234 whole entry): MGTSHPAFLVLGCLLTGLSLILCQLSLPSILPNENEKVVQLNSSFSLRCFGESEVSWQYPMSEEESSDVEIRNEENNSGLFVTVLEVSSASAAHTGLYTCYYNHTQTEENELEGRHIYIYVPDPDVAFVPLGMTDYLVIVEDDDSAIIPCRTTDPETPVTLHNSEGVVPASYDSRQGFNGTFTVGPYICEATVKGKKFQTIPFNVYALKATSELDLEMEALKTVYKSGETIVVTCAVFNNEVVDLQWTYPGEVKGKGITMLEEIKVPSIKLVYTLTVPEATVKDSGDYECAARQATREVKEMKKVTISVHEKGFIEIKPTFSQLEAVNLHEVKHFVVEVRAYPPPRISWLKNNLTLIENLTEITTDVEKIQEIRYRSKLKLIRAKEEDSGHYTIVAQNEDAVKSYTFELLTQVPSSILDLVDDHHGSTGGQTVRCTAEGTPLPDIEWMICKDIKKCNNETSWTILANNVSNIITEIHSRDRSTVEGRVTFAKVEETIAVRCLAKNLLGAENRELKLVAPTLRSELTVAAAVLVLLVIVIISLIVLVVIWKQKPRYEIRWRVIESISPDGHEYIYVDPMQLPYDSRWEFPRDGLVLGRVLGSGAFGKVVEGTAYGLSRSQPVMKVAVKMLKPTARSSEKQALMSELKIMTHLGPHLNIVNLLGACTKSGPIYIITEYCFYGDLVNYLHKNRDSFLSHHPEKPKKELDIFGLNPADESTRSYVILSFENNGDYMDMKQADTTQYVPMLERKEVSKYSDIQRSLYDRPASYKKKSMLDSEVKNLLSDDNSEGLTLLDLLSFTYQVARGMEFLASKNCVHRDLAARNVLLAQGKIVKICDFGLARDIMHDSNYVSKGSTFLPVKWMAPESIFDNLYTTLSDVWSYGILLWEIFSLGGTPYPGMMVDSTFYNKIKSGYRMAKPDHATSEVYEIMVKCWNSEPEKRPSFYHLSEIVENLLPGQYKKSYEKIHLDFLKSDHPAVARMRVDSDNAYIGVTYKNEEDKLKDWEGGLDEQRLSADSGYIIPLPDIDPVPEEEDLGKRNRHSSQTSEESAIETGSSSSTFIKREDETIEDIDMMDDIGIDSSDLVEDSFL

Cc1ccc(NC(=O)Nc2nnc(Sc3ncnc4cc(OCCCN5CCOCC5)ccc34)s2)cc1
IC50 (KARPAS-299): > 20 µM
IC50 [1]: 12.5 µM
IC50 (A549): > 20 µM
IC50 (NCI-H2228): > 20 µM
IC50 (NCI-H292): 6.94 µM
IC50 (MDA-MB-231): > 20 µM
IC50 (BT-474): > 20 µM
IC50 (MCF7): > 20 µM
IC50 (SW480): 11.2 µM
IC50 (HeLa): > 20 µM
IC50 [2]: > 20 µM
IC50 (DU-145): 18.6 µM
IC50 (A-431): 8.91 µM
Activity (MV4-11 [3]): Active
Activity (Mus musculus [4]): Non-toxic
Activity (MV4-11 [5]): inactive
inhibition in vivo at 20 mg/kg (MV4-11 [6]): 66%
inhibition in vivo at 40 mg/kg (MV4-11 [7]): 84%
Activity (Mus musculus [8]): Non-toxic
IC50 (MV4-11 [9]): 0.006 µM
IC50 [10]: 6.8 µM
IC50 [11]: 2.8 µM
IC50 [12]: > 10 µM
IC50 [13]: > 10 µM
IC50 [14]: > 1 µM
IC50 [15]: > 10 µM
IC50 [16]: > 10 µM
IC50 (U-937): > 10 µM
IC50 (Jurkat): 3.05 µM
